{"source": "paper PMC3594472", "about": "(Bioorganic & medicinal chemistry letters, 2013)", "key": {"[1]": {"test_system": "all five rat muscarinic acetylcholine receptors", "assay": "Muscarinic selectivity profiling, rat receptors", "type": "cell-based", "conditions": "up to the highest concentration tested (30 µM)"}, "[2]": {"test_system": "all five human muscarinic acetylcholine receptors", "assay": "Muscarinic selectivity profiling, human receptors", "type": "cell-based", "conditions": "up to the highest concentration tested (30 µM)"}, "[3]": {"biological_target": "T1, human M1 (hM1) receptor (Homo sapiens, UniProt P11229)", "T1 sequence (P11229 1-460)": "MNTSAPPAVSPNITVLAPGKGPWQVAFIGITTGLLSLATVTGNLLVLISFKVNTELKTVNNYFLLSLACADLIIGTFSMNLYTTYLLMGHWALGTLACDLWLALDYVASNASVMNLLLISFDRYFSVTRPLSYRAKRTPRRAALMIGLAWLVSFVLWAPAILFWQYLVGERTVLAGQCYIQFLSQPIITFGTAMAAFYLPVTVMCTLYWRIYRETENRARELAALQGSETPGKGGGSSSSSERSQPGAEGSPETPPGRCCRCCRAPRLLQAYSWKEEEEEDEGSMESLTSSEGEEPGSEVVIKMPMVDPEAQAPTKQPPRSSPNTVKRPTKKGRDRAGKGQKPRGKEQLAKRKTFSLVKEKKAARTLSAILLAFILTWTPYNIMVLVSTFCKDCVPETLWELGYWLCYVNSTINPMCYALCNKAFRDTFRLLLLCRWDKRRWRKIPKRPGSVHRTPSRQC", "conditions": "previously reported value; ref 7b; cited from earlier work"}, "[4]": {"biological_target": "T1, human M1 (hM1) receptor", "assay": "hM1 PAM functional activity", "type": "cell-based", "conditions": "for hM1 PAM activity (in words): concentrations up to 30 µM", "procedure,_shortened": "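Human M1 PAM functional assay. Test compound was run at concentrations up to a top level of 30 µM. Efficacy is expressed as percent of the maximal acetylcholine response. Where hM1 EC50 is listed as >10, the figure given is the percent maximal ACh response with test compound at 30 µM. Values are mean ± standard error of the mean of at least three independent determinations, each performed in triplicate.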"}}, "data": [{"smiles": "Cn1cc(-c2ccc(CN3C(=O)C4(OCCO4)c4ccccc43)c(F)c2)cn1", "note": "[Compound 3]", "values": [{"measurement": "selectivity across rat muscarinic receptors (M1-M5)", "setting": "[1]", "result": "completely selective for the M1 receptors"}, {"measurement": "selectivity across human muscarinic receptors (M1-M5)", "setting": "[2]", "result": "completely selective for the M1 receptors"}]}, {"smiles": "Cn1cc(-c2ccc(CN3C(=O)C(=O)c4ccccc43)c(F)c2)cn1", "note": "[ML137]", "values": [{"measurement": "%AChmax", "setting": "[3]", "result": 65, "unit": "%"}]}, {"smiles": "C[Si](C)(C)C1COC2(C1)C(=O)N(Cc1ccc(Br)cc1)c1ccccc12", "note": "(stereo not drawn) [Compound 16]", "values": [{"measurement": "hM1 PAM activity (in words)", "setting": "[4]", "result": "inactive"}]}, {"smiles": "Cn1cc(-c2ccc(CN3C(=O)C4(CCN(c5ccccc5)C4)c4ccccc43)c(F)c2)cn1", "note": "(stereo not drawn) [Compound 19s]", "values": [{"measurement": "hM1 PAM activity (in words)", "setting": "[4]", "result": "inactive"}]}, {"smiles": "O=C1N(Cc2ccc(Br)cc2)c2ccccc2C12CCCN2", "note": "(stereo not drawn) [Compound 13]", "values": [{"measurement": "hM1 PAM activity (in words)", "setting": "[4]", "result": "inactive"}]}, {"smiles": "Cc1nn(C)c(C)c1-c1ccc(CN2C(=O)C3(CCN(C4CCCC4)C3)c3ccccc32)c(F)c1", "note": "(stereo not drawn) [Compound 20d]", "values": [{"measurement": "hM1 PAM activity (in words)", "setting": "[4]", "result": "inactive"}]}, {"smiles": "Cn1cc(-c2ccc(CN3C(=O)C4(CCN(c5ncccn5)C4)c4ccccc43)c(F)c2)cn1", "note": "(stereo not drawn) [Compound 19t]", "values": [{"measurement": "hM1 PAM activity (in words)", "setting": "[4]", "result": "low micro-molar activity"}]}, {"smiles": "CN1CCCC12C(=O)N(Cc1ccc(Br)cc1)c1ccccc12", "note": "(stereo not drawn) [Compound 14]", "values": [{"measurement": "hM1 PAM activity (in words)", "setting": "[4]", "result": "inactive"}]}, {"smiles": "Cn1cc(-c2ccc(CN3C(=O)C4(CCNC4)c4ccccc43)c(F)c2)cn1", "note": "(stereo not drawn) [Compound 18e]", "values": [{"measurement": "hM1 PAM activity (in words)", "setting": "[4]", "result": "lacked any PAM activity"}]}, {"smiles": "O=C1N(Cc2ccc(Br)cc2)c2ccccc2C12CCCO2", "note": "(stereo not drawn) [Compound 17]", "values": [{"measurement": "hM1 PAM activity (in words)", "setting": "[4]", "result": "inactive"}]}, {"smiles": "CN1CCC2(C1)C(=O)N(Cc1ccc(-c3cnn(C)c3)cc1F)c1ccccc12", "note": "(stereo not drawn) [Compound 18d]", "values": [{"measurement": "selectivity across rat muscarinic receptors (M1-M5)", "setting": "[1]", "result": "completely selective for the M1 receptors"}, {"measurement": "selectivity across human muscarinic receptors (M1-M5)", "setting": "[2]", "result": "completely selective for the M1 receptors"}, {"measurement": "pEC50", "setting": "[4]; Table 1, hM1 PAM, mean ± SEM", "result": "5.49 ± 0.10"}]}, {"smiles": "Cc1c(-c2ccc(CN3C(=O)C4(CCN(C5CCCC5)C4)c4ccccc43)c(F)c2)cnn1C", "note": "(stereo not drawn) [Compound 20c]", "values": [{"measurement": "hM1 PAM activity (in words)", "setting": "[4]", "result": "eliminated PAM activity"}]}]}
